Source: PubChem (several laboratories)
The sample as a whole holds a higher share of hits than the screen did.
TLR4 MyD88 comp – TLR4-MyD88 interaction inhibition in cells | inhibition, % at 8.4 µM | O00206+Q99836 | 200,000 compounds, 0.18% hits | HeLa CL3-4 TLR4/MyD88 BLA complementation, FRET ratio | AID 861; in the data active = inhibition above about 25%
UPR CHOP act – activators of apoptotic arm of unfolded protein response (CHOP); CHO-CHOP luciferase reporter, UPR activation, luminescence; percent of tunicamycin response over DMSO baseline; activation, % at 10 µM; 330,000 compounds, 0.34% hits; AID 449763;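 active = at 10 µM dose, activation of 40% or more, normalized to positive control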
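Test system: CHO CHOP reporter cells. Input: 500 CHO-CHOP cells per well. Medium: F12 with 10% FBS. Technique: luciferase luminescence. Measure: percent activation relative to tunicamycin control. Dosing: 10 µM compound, 0.5% DMSO. Timing: 16-18 h cell attachment, then 6 h compound exposure, 37 °C.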
NOD2-RIPK2 inh – NOD2-RIPK2 protein interaction inhibition | O43353 | CHO BLA complementation NOD2-RIPK2, CCF4 ratio | inhibition, % at 4.98 µM | 360,000 compounds, 0.38% hits | AID 624267; in the data active = inhibition above about 21%
Target sequence (O43353 whole entry, looked up): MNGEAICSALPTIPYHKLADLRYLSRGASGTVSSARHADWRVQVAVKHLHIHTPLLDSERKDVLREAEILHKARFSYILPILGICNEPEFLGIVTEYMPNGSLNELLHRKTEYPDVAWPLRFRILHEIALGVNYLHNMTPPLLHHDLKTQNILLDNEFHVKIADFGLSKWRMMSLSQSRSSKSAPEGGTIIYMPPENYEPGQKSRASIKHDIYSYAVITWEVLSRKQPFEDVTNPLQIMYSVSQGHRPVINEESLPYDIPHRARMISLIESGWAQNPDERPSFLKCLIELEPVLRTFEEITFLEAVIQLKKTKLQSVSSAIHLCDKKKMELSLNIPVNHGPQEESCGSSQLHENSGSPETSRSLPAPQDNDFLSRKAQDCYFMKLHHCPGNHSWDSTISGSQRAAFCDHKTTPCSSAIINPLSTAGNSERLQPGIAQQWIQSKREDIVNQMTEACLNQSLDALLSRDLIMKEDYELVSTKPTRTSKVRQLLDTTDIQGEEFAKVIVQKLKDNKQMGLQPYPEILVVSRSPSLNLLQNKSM
CHOP inhibitor – CHOP inhibition in unfolded protein response | CHO-K1 CHOP-promoter luciferase, tunicamycin-induced, 15-18 h | inhibition, % at 10 µM | 220,000 compounds, 3.8% hits;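 active = compounds that reduced the stress-induced luciferase reporter signal by more than about 70% of percent inhibition, limit read from the data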
UPR XBP1 act – activators of adaptive arm of unfolded protein response (XBP1) | CHO-XBP1 luciferase reporter, IRE1-XBP1 UPR activation, luminescence; percent of tunicamycin response, DMSO as zero | activation, % at 20 µM | 330,000 compounds, 0.33% hits | AID 463104;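 active = versus positive control, 20 µM dose yields 30% or more activation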
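Material – CHO cell line with stable XBP1 luciferase reporter · Buffer or medium – F12 plus 10% FBS · Compound – single point, 20 µM final compound, 1% DMSO · Schedule – 16-18 h cell attachment at 37 °C, then 6 h compound exposure · Signal – Steady-Glo luminescence read · Benchmarks – high control tunicamycin 10 µg/mL final, low control DMSO vehicle only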
TLR9-MyD88 block – TLR9-MyD88 interaction inhibition. 340,000 compounds, 0.21% hits. inhibition, % at 4.98 µM. AID 504734. CHO BLA complementation TLR9-MyD88, CCF4 FRET ratio. Q9NR96+Q99836;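 active = inhibition above the mean over all tested compounds plus 3 SD, cut at about 21% in these data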
NOD2-RIPK2 conf – confirmation of human NOD2-RIPK2 interaction inhibitors; shares compounds with NOD2-RIPK2 inh; CHO cells, NOD2-RIPK2 BLA complementation, CCF4 FRET; inhibition, % at 4.98 µM; 1,200 compounds, 70% hits;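 active = mean inhibition across replicates above a set limit taken from the earlier primary screen, cut at about 21% in these data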
BLA counter – counter-screen for NOD2-RIPK2 interaction inhibitors: BLA reporter | shares compounds with NOD2-RIPK2 inh | CHO BLA reporter, CCF4 FRET ratio, counterscreen | inhibition, % at 4.98 µM | 1,200 compounds, 57% hits | AID 624371;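 active = mean inhibition above the low-control mean inhibition plus three low-control SD, cut at about 11% in these data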
Numbers stand for hits; – = inactive; · = not tested or not shown.

SMILES	TLR4 MyD88 comp	UPR CHOP act	NOD2-RIPK2 inh	CHOP inhibitor	UPR XBP1 act	TLR9-MyD88 block	NOD2-RIPK2 conf	BLA counter
CCOc1ccc(C(=O)/C=C/c2cn(CN3CCN(C)CC3)c3ccccc23)cc1	–	–	26	–	–	–	24	37
N#CC(=C(O)COC(=O)CCC1CCCCC1)c1nc2ccccc2[nH]1	·	·	–	·	·	–	·	·
COc1ccccc1C(=O)Nc1ccc(C)cc1C(=O)c1ccccc1	–	–	22	–	–	–	–	–
CCN(CC)c1ccc2c(C)c(-c3ccc(N)cc3)c(=O)oc2c1	–	–	27.3	–	–	–	23.6	32.7
CCN(CC)S(=O)(=O)c1cccc(-c2nnc(SCC(=O)NC3CCCCCCC3)n2N)c1	–	–	–	–	–	–	·	·
COc1ccc(OC)c(/C=C/C(=O)OCC(=O)N2C(C)CCCC2C)c1 (centres undefined)	·	–	21	·	–	–	–	–
Cc1ccc(Nc2nc(-c3cccnc3)nc3ccccc23)cc1	·	–	–	–	–	–	·	·
NC(=O)c1nsc(C(=O)N(c2ccccc2F)C(C(=O)NCc2ccccc2)c2ccc(O)cc2)c1N (centres undefined)	·	–	–	·	–	–	·	·
CCOC(=O)[C@]12Cc3c(cc(OC)c(OC)c3OC)[C@H]1N(C1CCCCC1)C(=O)c1cc(OC)ccc12	·	·	30	·	·	·	28	–
Cc1ccc(C(=O)/C=C/c2cn(CC(O)CN3CCOCC3)c3ccccc23)cc1 (centres undefined)	–	·	23	–	·	–	36	35
COC(=O)c1cccc(Cn2c(Cl)c(/C=N/Nc3ccccc3C)sc2=O)c1	–	·	38	–	·	–	–	–
Cc1ccc(NC(=O)c2cc(C)n(-c3cccc(C)c3)c2C)cc1	–	–	–	–	–	–	·	·
O=C(c1ccccc1Oc1ccc(C(F)(F)F)cc1[N+](=O)[O-])N1CCOCC1	–	–	–	–	–	–	·	·
CCN1C(=O)c2cccc3c(S(=O)(=O)N4CCC(C)CC4)ccc1c23	·	–	22.6	·	–	–	22.4	25.1
CC(C)N1CCC2(CC1)N=C(c1ccc3c(c1)OCO3)CC(c1cc(Cl)ccc1O)N2 (centres undefined)	–	–	20.9	–	–	–	–	–
O=c1[nH]c2cc3c(cc2cc1CN(Cc1nnnn1CC1CCCO1)C1CCCCC1)OCO3 (centres undefined)	–	–	22	–	–	–	–	–
C=C1CC(Cn2cc(Br)c(=O)[nH]c2=O)(c2ccc(-c3ccccc3)cc2)OC1=O (centres undefined)	·	·	79.3	·	·	–	71.0	–
Cc1c(C(=O)Nc2cccc([N+](=O)[O-])c2)csc1-c1ccccc1	–	–	–	–	–	–	·	·
Cn1cnc([N+](=O)[O-])c1S(=O)(=O)Oc1ccc(Cl)cc1	·	·	21	·	·	–	47	–
O=C(CSCc1ccc(Br)cc1)Nc1ccc(S(=O)(=O)N2CCOCC2)cc1	–	–	–	–	–	–	·	·
O=C(Nc1ccc2ccccc2c1)C(C1CC1)n1c(=O)c(-c2cc3ccccc3[nH]2)nc2ccccc21 (centres undefined)	·	·	45	·	·	·	41	66
COc1ccc(NC(=O)/C(=C\c2ccc3c(c2)OCO3)NC(C)=O)cc1	–	–	–	–	–	–	·	·
COc1cc(CCC(O)CC(=O)CCc2ccccc2)ccc1O (centres undefined)	–	–	–	–	–	–	·	·
O=C(Cn1ccc(NC(=O)OCc2ccccc2)nc1=O)NCc1ccc2[nH]ccc2c1	·	–	–	·	–	–	·	·
Cn1cnc([N+](=O)[O-])c1S(=O)(=O)Oc1cccc2ccccc12	·	·	56	·	·	–	55	–
SMILES	TLR4 MyD88 comp	UPR CHOP act	NOD2-RIPK2 inh	CHOP inhibitor	UPR XBP1 act	TLR9-MyD88 block	NOD2-RIPK2 conf	BLA counter
Cc1ccc(OCC(=O)Nc2cccc(S(=O)(=O)NC3=NCCCCC3)c2)cc1C	·	–	–	·	–	–	·	·
COC(=O)c1ccc(N2C(c3cc(OC)cc(OC)c3)=Cc3ccc(-c4ccc(C(N)=O)cc4)cc3C2CC(=O)C2CC2)cc1 (centres undefined)	·	·	34.4	·	·	·	35.7	58.5
CSc1ccccc1C(=O)NCc1ccc2c(c1)OCO2	–	–	–	–	–	–	·	·
COc1ccc(/C=N/Nc2cc(C)nc3ccccc23)cc1	·	–	–	·	–	–	·	·
O=S(=O)(NCC(c1ccc2c(c1)OCO2)N1CCN(c2ccccc2)CC1)c1ccccc1 (centres undefined)	·	–	–	·	–	–	·	·
O=C1OCCN1C(=O)[C@H]1[C@H](c2ccccc2)C(c2cccc(Cl)c2)=NN1c1ccc(Br)cc1	·	–	31	·	–	–	–	47
COc1ccc(C(=O)NC(=S)NC(C)C)cc1Br	–	–	–	–	–	–	·	·
O=C1OCCN1C(=O)[C@H]1[C@H](c2ccc(F)cc2)C(c2cccc(Cl)c2)=NN1c1ccc(Br)cc1	·	–	26	·	–	–	–	48
C/C(=N\Nc1ccc([N+](=O)[O-])cc1)c1cccc(N)c1	–	–	24	–	–	–	–	21
CCc1c(C)sc(NC(=O)c2cc(-c3ccc(O)cc3)on2)c1C#N	–	–	–	–	–	–	·	·
CCCNC(=O)CSc1nc2[nH]ncc2c(=O)[nH]1	–	–	–	–	–	–	·	·
O=C(CN1C(=O)NC2(CCCC2)C1=O)OCCOc1ccc(Cl)cc1	·	–	–	·	–	–	·	·
CC(=O)N(c1ccccc1C)C1CCCC1	–	–	–	–	–	–	·	·
CCOc1ccccc1C(=O)Oc1cc(C)[nH]c(=O)c1[N+](=O)[O-]	·	–	97	·	–	–	–	–
OC[C@@H]1[C@@H](c2ccccc2)C(c2cccc(Cl)c2)=NN1c1ccccc1	·	–	33	·	–	–	27	54
Cn1c(-c2ccco2)n[nH]c1=S	–	–	–	–	–	–	·	·
Cn1c(SCC(=O)N2CCCC2)nnc1-c1cnccn1	–	–	–	–	–	–	·	·
O=C(CSc1nc2ncc(Br)cc2[nH]1)c1ccc([N+](=O)[O-])cc1	–	–	22	–	–	–	–	–
COC(=O)c1ccc(N2C(c3cc(OC)cc(OC)c3)=Cc3ccc(-c4cccnc4)cc3C2CC(=O)C2CC2)cc1 (centres undefined)	·	·	–	·	·	·	·	·
